Measurements published in ChEMBL document CHEMBL1125357, “Gonadotropin-releasing hormone antagonists with N omega-triazolylornithine, -lysine, or -p-aminophenylalanine residues at positions 5 and 6” (J Med Chem, 1992).
Values after ≈ are worked out from the molar mass of the structure shown. Values joined by “and” are separate entries in the source; they are usually repeats but may differ in a detail not shown here. Equal values may be shown once. Starred links: 1 amine or outer side, 2 acyl side, 3 side chain; linkers in the order of their positions; H or OH if unused. Non-standard residues stand in square brackets, D forms with d. Residues, ends and D or L forms follow the SMILES beside them. *: point of attachment. Phe(4-NH(5-NH2triazol-3-yl)) = Nc1nc(Nc2ccc(C[C@H](N)C(=O)O)cc2)n[nH]1; dNva(5-oxo-5-(4-MeOPh)) = COc1ccc(C(=O)CC[C@@H](N)C(=O)O)cc1; X1 = Nc1nc(Nc2ccc(C[C@@H](N[*:1])C(=O)[*:2])cc2)n[nH]1; d(hArg(Et2)) = CCN=C(NCC)NCCCC[C@@H](N)C(=O)O; hArg(Et2) = CCN=C(NCC)NCCCC[C@H](N)C(=O)O; Triazol3yl(1,2,4-5-NH2) = Nc1nc(*)n[nH]1; dPhe(4-Cl) = N[C@H](Cc1ccc(Cl)cc1)C(=O)O; d2Nal = N[C@H](Cc1ccc2ccccc2c1)C(=O)O; Lys(iPr) = CC(C)NCCCC[C@H](N)C(=O)O; NMeY = CN[C@@H](Cc1ccc(O)cc1)C(=O)O; dCit = NC(=O)NCCC[C@@H](N)C(=O)O; d3Pal = N[C@H](Cc1cccnc1)C(=O)O; NMeL = CN[C@@H](CC(C)C)C(=O)O; Nicotinoyl = O=C(c1cccnc1)*; dOrn = NCCC[C@@H](N)C(=O)O; Orn = NCCC[C@H](N)C(=O)O

How the values were obtained:
Homo sapiens = species on record: Homo sapiens; test: In vitro antagonistic potency relative to Ac-delta-3-Pro1-(D)Fpa2-(D)Trp3,6]GnRH; format: functional
In short: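 Cultured rat pituitary cells. Peptides were scored for inhibition of GnRH-mediated LH secretion, and potency is expressed relative to the standard antagonist [Ac-Δ3-Pro1,DFpa2,DTrp3,6]GnRH (= 1.0).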

Rattus norvegicus [1] = species on record: Rattus norvegicus; test: Antiovulatory activity measured in rat; format: functional; parameters: unit: ug/rat
In short: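 Corbin–Beattie rat antiovulatory assay. Cycling female rats of 250-300 g were given a single sc injection of peptide at noon on proestrus. Vehicle was saline or 5% DMSO in saline (200 μL), or corn oil where flagged. Result is expressed as dose in μg/rat with the number of rats ovulating over the number treated.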

Rattus norvegicus [2] = species on record: Rattus norvegicus; test: The compound was tested in vitro for the histamine release; format: functional; settings: read-out: ED50 (the source's name)
[3] = Retention time of the compound; format: ADME
In short: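 Peptide (0.5 mg/mL, 10 μL) was loaded in TEAP pH 7.0/CH3CN (76/24), acidified with H3PO4 where insoluble. Elution used a 30-48% CH3CN gradient over 30 min at 1.5 mL/min. Retention time is reported in minutes.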

| SMILES | Potency (Homo sapiens) | AOA (Rattus norvegicus [1]) | EC50 (Rattus norvegicus [2]) | RT [3] |
| --- | --- | --- | --- | --- |
| CC(=O)N[C@H](Cc1ccc2ccccc2c1)C(=O)N[C@H](Cc1ccc(Cl)cc1)C(=O)N[C@H](Cc1cccnc1)C(=O)N[C@@H](CO)C(=O)N[C@@H](CCCCNc1n[nH]c(N)n1)C(=O)N[C@H](CCCCNc1n[nH]c(N)n1)C(=O)N[C@@H](CC(C)C)C(=O)N[C@@H](CCCCNC(C)C)C(=O)N1CCC[C@H]1C(=O)NCC(N)=O | 0.12 | 1 and 2.5 | 66 µg/mL (≈ 43.1 µM) |  |
| CC(=O)N[C@H](Cc1ccc2ccccc2c1)C(=O)N[C@H](Cc1ccc(Cl)cc1)C(=O)N[C@H](Cc1cccnc1)C(=O)N[C@@H](CO)C(=O)N[C@@H](CCCN=C(N)N)C(=O)N[C@H](Cc1cccnc1)C(=O)N[C@@H](CC(C)C)C(=O)N[C@@H](CCCN=C(N)N)C(=O)N1CCC[C@H]1C(=O)N[C@H](C)C(N)=O | 0.91 | 0.5 and 1 | 2.9 µg/mL (≈ 2.05 µM) |  |
| CC(=O)N[C@H](Cc1ccc2ccccc2c1)C(=O)N[C@H](Cc1ccc(Cl)cc1)C(=O)N[C@H](Cc1cccnc1)C(=O)N[C@@H](CO)C(=O)N[C@@H](Cc1ccc(O)cc1)C(=O)N[C@H](Cc1cccnc1)C(=O)N[C@@H](CC(C)C)C(=O)N[C@@H](CCCCNC(C)C)C(=O)N1CCC[C@H]1C(=O)N[C@H](C)C(N)=O [listing 1 of 2 here] |  |  |  | 16.3 min |
| CC(=O)N[C@H](Cc1ccc2ccccc2c1)C(=O)N[C@H](Cc1ccc(Cl)cc1)C(=O)N[C@H](Cc1cccnc1)C(=O)N[C@@H](CO)C(=O)N[C@@H](Cc1ccc(O)cc1)C(=O)N[C@H](Cc1cccnc1)C(=O)N[C@@H](CC(C)C)C(=O)N[C@@H](CCCCNC(C)C)C(=O)N1CCC[C@H]1C(=O)N[C@H](C)C(N)=O [listing 2 of 2 here] | 1.3 | 1 and 2.5 | 34 µg/mL (≈ 23.7 µM) |  |
| CC(=O)N[C@H](Cc1ccc2ccccc2c1)C(=O)N[C@H](Cc1ccc(Cl)cc1)C(=O)N[C@H](Cc1cccnc1)C(=O)N[C@@H](CO)C(=O)N[C@@H](CCCCNC(=O)c1cccnc1)C(=O)N[C@H](CCCCNC(=O)c1cccnc1)C(=O)N[C@@H](CC(C)C)C(=O)N[C@@H](CCCCNC(C)C)C(=O)N1CCC[C@H]1C(=O)N[C@H](C)C(N)=O (Ac-[d2Nal][dPhe(4-Cl)][d3Pal]SK(Nicotinoyl)[dK](Nicotinoyl)L[Lys(iPr)]P[dA]-NH2) | 0.66 | 1 and 1.5 | > 300 µg/mL |  |
| CC(=O)N[C@H](Cc1ccc2ccccc2c1)C(=O)N[C@H](Cc1ccc(Cl)cc1)C(=O)N[C@H](Cc1cccnc1)C(=O)N[C@@H](CO)C(=O)N[C@@H](CCCCNc1n[nH]c(N)n1)C(=O)N[C@H](CCCCNc1n[nH]c(N)n1)C(=O)N[C@@H](CC(C)C)C(=O)N[C@@H](CCCCNC(C)C)C(=O)N1CCC[C@H]1C(=O)N[C@H](C)C(N)=O (Ac-[d2Nal][dPhe(4-Cl)][d3Pal]SK(Triazol3yl(1,2,4-5-NH2))[dK](Triazol3yl(1,2,4-5-NH2))L[Lys(iPr)]P[dA]-NH2) | 0.23 | 2 | 139 µg/mL (≈ 90 µM) |  |
| COc1ccc(C(=O)CC[C@@H](NC(=O)[C@H](CCCN=C(N)N)NC(=O)[C@H](CO)NC(=O)[C@@H](Cc2cccnc2)NC(=O)[C@@H](Cc2ccc(Cl)cc2)NC(=O)[C@@H](Cc2ccc3ccccc3c2)NC(C)=O)C(=O)N[C@@H](CC(C)C)C(=O)N[C@@H](CCCN=C(N)N)C(=O)N2CCC[C@H]2C(=O)N[C@H](C)C(N)=O)cc1 (Ac-[d2Nal][dPhe(4-Cl)][d3Pal]SR[dNva(5-oxo-5-(4-MeOPh))]LRP[dA]-NH2) | 1 | 0.5 and 1.5 | 1.8 µg/mL (≈ 1.21 µM) |  |
| CCN=C(NCC)NCCCC[C@H](NC(=O)[C@H](CC(C)C)NC(=O)[C@@H](CCCCNC(=NCC)NCC)NC(=O)[C@H](Cc1ccc(O)cc1)NC(=O)[C@H](CO)NC(=O)[C@@H](Cc1cccnc1)NC(=O)[C@@H](Cc1ccc(Cl)cc1)NC(=O)[C@@H](Cc1ccc2ccccc2c1)NC(C)=O)C(=O)N1CCC[C@H]1C(=O)N[C@H](C)C(N)=O (Ac-[d2Nal][dPhe(4-Cl)][d3Pal]SY[d(hArg(Et2))]L[hArg(Et2)]P[dA]-NH2) | 2.17 | 2.5 | 11 µg/mL (≈ 7 µM) |  |
| CC(=O)N[C@H](Cc1ccc2ccccc2c1)C(=O)N[C@H](Cc1ccc(Cl)cc1)C(=O)N[C@H](Cc1cccnc1)C(=O)N[C@@H](CO)C(=O)N[C@@H](Cc1ccc(O)cc1)C(=O)N[C@H](CCCNC(N)=O)C(=O)N[C@@H](CC(C)C)C(=O)N[C@@H](CCCNC(=N)N)C(=O)N1CCC[C@H]1C(=O)N[C@H](C)C(N)=O (Ac-[d2Nal][dPhe(4-Cl)][d3Pal]SY[dCit]LRP[dA]-NH2) |  |  |  | 10.1 min |
| CC(=O)N[C@H](Cc1ccc2ccccc2c1)C(=O)N[C@H](Cc1ccc(Cl)cc1)C(=O)N[C@H](Cc1cccnc1)C(=O)N[C@@H](CO)C(=O)N[C@@H](Cc1ccc(O)cc1)C(=O)N[C@H](CCCNC(N)=O)C(=O)N[C@@H](CC(C)C)C(=O)N[C@@H](CCCN=C(N)N)C(=O)N1CCC[C@H]1C(=O)N[C@H](C)C(N)=O (Ac-[d2Nal][dPhe(4-Cl)][d3Pal]SY[dCit]LRP[dA]-NH2) | 1.56 | 1 and 2 | 2.1 µg/mL (≈ 1.47 µM) |  |
| CC(=O)N[C@H](Cc1ccc2ccccc2c1)C(=O)N[C@H](Cc1ccc(Cl)cc1)C(=O)N[C@H](Cc1cccnc1)C(=O)N[C@@H](CO)C(=O)N(C)[C@@H](Cc1ccc(O)cc1)C(=O)N[C@H](CCCCNC(=O)c1cccnc1)C(=O)N[C@@H](CC(C)C)C(=O)N[C@@H](CCCCNC(C)C)C(=O)N1CCC[C@H]1C(=O)N[C@H](C)C(N)=O (Ac-[d2Nal][dPhe(4-Cl)][d3Pal]S[NMeY][dK](Nicotinoyl)L[Lys(iPr)]P[dA]-NH2) | 1.42 |  | 22 µg/mL (≈ 14.3 µM) |  |
| CC(=O)N[C@H](Cc1ccc2ccccc2c1)C(=O)N[C@H](Cc1ccc(Cl)cc1)C(=O)N[C@H](Cc1cccnc1)C(=O)N[C@@H](CO)C(=O)N[C@@H](CCCNc1n[nH]c(N)n1)C(=O)N[C@H](CCCNc1n[nH]c(N)n1)C(=O)N[C@@H](CC(C)C)C(=O)N[C@@H](CCCCNC(C)C)C(=O)N1CCC[C@H]1C(=O)N[C@H](C)C(N)=O (Ac-[d2Nal][dPhe(4-Cl)][d3Pal]S[Orn](Triazol3yl(1,2,4-5-NH2))[dOrn](Triazol3yl(1,2,4-5-NH2))L[Lys(iPr)]P[dA]-NH2) | 0.2 | 2 | 158 µg/mL (≈ 104 µM) |  |
| CC(=O)N[C@H](Cc1ccc2ccccc2c1)C(=O)N[C@H](Cc1ccc(Cl)cc1)C(=O)N[C@H](Cc1cccnc1)C(=O)N[C@@H](CO)C(=O)N[C@@H](Cc1ccc(Nc2n[nH]c(N)n2)cc1)C(=O)N[C@H](Cc1ccc(Nc2n[nH]c(N)n2)cc1)C(=O)N[C@@H](CC(C)C)C(=O)N[C@@H](CCCCNC(C)C)C(=O)N1CCC[C@H]1C(=O)NCC(N)=O (Ac-[d2Nal][dPhe(4-Cl)][d3Pal]S[Phe(4-NH(5-NH2triazol-3-yl))][X1]L[Lys(iPr)]PG-NH2) [listing 1 of 2 here] |  |  |  | 8.45 min |
| CC(=O)N[C@H](Cc1ccc2ccccc2c1)C(=O)N[C@H](Cc1ccc(Cl)cc1)C(=O)N[C@H](Cc1cccnc1)C(=O)N[C@@H](CO)C(=O)N[C@@H](Cc1ccc(Nc2n[nH]c(N)n2)cc1)C(=O)N[C@H](Cc1ccc(Nc2n[nH]c(N)n2)cc1)C(=O)N[C@@H](CC(C)C)C(=O)N[C@@H](CCCCNC(C)C)C(=O)N1CCC[C@H]1C(=O)NCC(N)=O (Ac-[d2Nal][dPhe(4-Cl)][d3Pal]S[Phe(4-NH(5-NH2triazol-3-yl))][X1]L[Lys(iPr)]PG-NH2) [listing 2 of 2 here] | 1 | 1 | 28 µg/mL (≈ 17.5 µM) |  |
| CC(=O)N[C@H](Cc1ccc2ccccc2c1)C(=O)N[C@H](Cc1ccc(Cl)cc1)C(=O)N[C@H](Cc1cccnc1)C(=O)N[C@@H](CO)C(=O)N[C@@H](Cc1ccc(Nc2n[nH]c(N)n2)cc1)C(=O)N[C@H](Cc1ccc(Nc2n[nH]c(N)n2)cc1)C(=O)N[C@@H](CC(C)C)C(=O)N[C@@H](CCCCNC(C)C)C(=O)N1CCC[C@H]1C(=O)N[C@H](C)C(N)=O (Ac-[d2Nal][dPhe(4-Cl)][d3Pal]S[Phe(4-NH(5-NH2triazol-3-yl))][X1]L[Lys(iPr)]P[dA]-NH2) [listing 1 of 2 here] |  |  |  | 9 min |
| CC(=O)N[C@H](Cc1ccc2ccccc2c1)C(=O)N[C@H](Cc1ccc(Cl)cc1)C(=O)N[C@H](Cc1cccnc1)C(=O)N[C@@H](CO)C(=O)N[C@@H](Cc1ccc(Nc2n[nH]c(N)n2)cc1)C(=O)N[C@H](Cc1ccc(Nc2n[nH]c(N)n2)cc1)C(=O)N[C@@H](CC(C)C)C(=O)N[C@@H](CCCCNC(C)C)C(=O)N1CCC[C@H]1C(=O)N[C@H](C)C(N)=O (Ac-[d2Nal][dPhe(4-Cl)][d3Pal]S[Phe(4-NH(5-NH2triazol-3-yl))][X1]L[Lys(iPr)]P[dA]-NH2) [listing 2 of 2 here] | 1.3 | 0.5 and 1 | 224 µg/mL (≈ 139 µM) |  |
| CC(=O)N[C@H](Cc1ccc2ccccc2c1)C(=O)N[C@H](Cc1ccc(Cl)cc1)C(=O)N[C@H](Cc1cccnc1)C(=O)N[C@@H](CO)C(=O)N[C@@H](Cc1ccc(Nc2n[nH]c(N)n2)cc1)C(=O)N[C@H](Cc1ccc(Nc2n[nH]c(N)n2)cc1)C(=O)N(C)[C@@H](CC(C)C)C(=O)N[C@@H](CCCCNC(C)C)C(=O)N1CCC[C@H]1C(=O)N[C@H](C)C(N)=O (Ac-[d2Nal][dPhe(4-Cl)][d3Pal]S[Phe(4-NH(5-NH2triazol-3-yl))][X1][NMeL][Lys(iPr)]P[dA]-NH2) | 1.6 | 0.5 and 1 | 34 µg/mL (≈ 20.9 µM) |  |
